In the library only some 4.1% were active in any assay of this set; here they are far more common.
hERG rescue – shields human hERG channel from block by proarrhythmic agents; Q12809; CHO-hERG, FluxOR thallium flux, dofetilide IC70 present; activation (rescue from dofetilide block), less the hit threshold, % at 10 µM; actives 0.51% (n = 310,000); AID 1511;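 active = activation above the mean of controls blocked by dofetilide plus 5 SD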;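 note: thallium influx through hERG after potassium depolarization seen as dye fluorescence rise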
KCNQ1 act – potentiators or activators of human KCNQ1 potassium channel; P51787; CHO-K1 KCNQ1, thallium flux FluxOR fluorescence; hits give high values; B-score at 10 µM; actives 0.35% (n = 310,000); AID 2648;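 active = fluorescence ratio B-score, a plate-corrected score, at least three library SD, with initial intensity B-score within 5 SD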
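Schedule – 37 °C overnight plating, 90-min dark dye load, 20-min compound pretreatment · System – stable KCNQ1 CHO-K1 line · Probe or stimulus – thallium- and potassium-containing depolarizing buffer · Measured by – kinetic FluxOR fluorescence, 10 s baseline plus 110 s post-stimulus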
KCNQ1 inh – blocks the human KCNQ1 potassium channel | CHO-K1 KCNQ1, FluxOR thallium flux fluorescence; hits give high values | B-score at 10 µM | actives 1.3% (n = 310,000) | AID 2642;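 active = compounds whose thallium flux B-score, printed positive for inhibition, exceeds three library SD while starting fluorescence stays within three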;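 note: channel opened by potassium depolarization with thallium stimulus after 20 min compound exposure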
KCNK9 inh – blocks the human KCNK9 two-pore domain potassium channel; Q9NPC2; HEK293 KCNK9, FluxOR thallium flux fluorescence; hits give low values; B-score at 10 µM; actives 1.2% (n = 310,000); AID 488922;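 active = ratio B-score over 3 SD below the library mean, with starting fluorescence within 5 SD of its mean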;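 note: negative B-score means less thallium flux so channel inhibition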
KCNK3 inh – human KCNK3 channel inhibition, primary screen; AID 602410; O14649; B-score at 10 µM; actives 0.84% (n = 340,000); CHO-KCNK3 thallium flux, FluxOR fluorescence; hits give low values;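 active = B-score under library mean minus 4 SD, starting fluorescence ratio at most library mean plus 5 SD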;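 note: more negative B-score means stronger inhibition of thallium flux through KCNK3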
Target sequence (O14649 whole entry, looked up): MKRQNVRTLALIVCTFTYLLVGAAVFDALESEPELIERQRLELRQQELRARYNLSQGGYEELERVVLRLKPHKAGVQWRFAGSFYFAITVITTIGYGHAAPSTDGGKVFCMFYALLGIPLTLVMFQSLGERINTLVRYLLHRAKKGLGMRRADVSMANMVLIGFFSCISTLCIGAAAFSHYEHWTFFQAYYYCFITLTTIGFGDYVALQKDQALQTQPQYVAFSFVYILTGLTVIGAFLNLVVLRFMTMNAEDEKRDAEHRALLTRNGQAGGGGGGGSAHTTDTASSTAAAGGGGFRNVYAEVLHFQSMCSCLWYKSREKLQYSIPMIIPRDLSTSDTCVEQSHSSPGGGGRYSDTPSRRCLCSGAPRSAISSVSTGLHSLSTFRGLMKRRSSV
KCC2 mod – modulators of human KCC2 chloride dependent transport; Q9H2X9; KCC2 cells, thallium flux FluoZin-2 fluorescence; B-score of Tl+ flux slope (higher = more flux/activation; lower = inhibition) at 10 µM; actives 2.2% (n = 190,000);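 active = thallium flux slope and its plate-corrected score both differing from the plate sample mean at a set confidence after two filtering rounds, in either direction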;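 note: slope of fluorescence scaled to starting intensity during 10 to 20 s after thallium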
* marks the source's active call; other numbers are inactive results; i = inactive; . = no result shown.

SMILES | hERG rescue | KCNQ1 act | KCNQ1 inh | KCNK9 inh | KCNK3 inh | KCC2 mod
O=C(NC(=S)Nc1ccccc1Br)c1ccco1 | 3 | 9* | i | i | i | .
CCc1ccc(Nc2ccc3nonc3c2[N+](=O)[O-])cc1 | -12 | i | i | i | i | .
O=C(Nc1cccc(S(=O)(=O)NCc2ccco2)c1)c1cc(-c2ccc(F)cc2)nc2ccccc12 | -10 | i | 7* | i | i | -1.2
O=C(Cc1ccccc1)Nc1nc(=O)c2ccccc2s1 | -3 | i | i | i | i | 4.1*
CCOC(=O)c1cc(=O)n2nc(-c3ccc(C)cc3)nc2s1 | -9 | i | 7* | i | i | 0.29
O=C(Nc1ccn(CCCN2CCN(c3ccccn3)CC2)c(=O)n1)OCc1ccccc1 | . | . | . | . | i | .
Oc1ccccc1CNc1cccc2cccnc12 | -9 | i | i | -7.3* | i | .
CCN1CCN(CCNC(=O)c2ccc3c(c2)N(Cc2ccc(F)cc2)C(=O)/C(=C/c2ccccc2)S3)CC1 | -28 | i | 10* | i | i | -1.8
CCOC(=O)c1c(NC(=O)C2c3ccccc3Oc3ccccc32)sc(C(C)=O)c1C | -12 | i | i | -7.4* | i | .
O=C(Cc1noc2ccccc12)NNC(=S)Nc1ccccc1 | 5.7* | i | i | i | i | 0.083
CCN(CCC(=O)Nc1ccc(Br)c(C)c1)Cc1ccccc1 | -8 | i | 8* | i | i | .
Cc1cc(Cl)ccc1OCC(=O)NNC(=O)C1CCN(c2ncnc3sc(C)c(C)c23)CC1 | . | . | . | . | -9.9* | .
CC(=O)N1CCN(c2ccccc2NC(=O)COc2cc(C)ccc2C(C)C)CC1 | -24 | i | 6* | i | i | .
CN1C(=O)/C(=C/c2ccccc2OCc2ccc(C(=O)O)cc2)NC1=S | -4 | i | i | i | i | -0.77
Cc1ccc([N+](=O)[O-])cc1NC(=S)NC(=O)c1ccco1 | 5.1* | i | i | i | i | 15*
COc1ccc(C)cc1NC(=O)C(OC(=O)CNC(=O)c1ccc(Oc2ccccc2)cc1)c1ccccc1 (stereo not given) | -15 | i | i | -7.9* | i | -0.47
COc1cccc(/C=C/C(=O)c2ccc(NS(=O)(=O)c3ccc(C)cc3)cc2)c1 | -9 | i | i | i | i | 0.19
COc1ccc(NC(=O)CN(c2ccccc2F)S(=O)(=O)c2ccc(C)cc2)cc1 | -10 | i | i | i | i | .
COc1ccc(-c2nc(-c3cccs3)c(-c3cccs3)[nH]2)cc1OC | -12 | i | 7* | i | i | -0.72
CCOC(=O)N1CCN(C(=O)c2cn(C)c3ccc(S(=O)(=O)N(C)C4CCCCC4)cc3c2=O)CC1 | -7 | i | i | i | i | .
COC(CSc1nc(N)c2c3c(sc2n1)CN(C)CC3)OC | -7 | i | i | i | i | .
Cc1ccc(C(=O)CCS(=O)(=O)c2ccc(Br)cc2)cc1 | -1 | i | i | i | i | .
O=C(Nc1ccccc1F)NC1CCCCCCC1 | -5 | i | i | i | i | .
CCc1cc(=O)[nH]c(SCC(=O)Nc2ccc3c(c2)OCCO3)n1 | -1 | i | i | i | i | .
CCn1cc(C(=O)NCC(OC)OC)c(=O)c2cc(S(=O)(=O)N(C)C3CCCCC3)ccc21 | -7 | i | i | i | i | .
CC(OC(=O)C1CCCCC1)C(=O)Nc1cccc([N+](=O)[O-])c1 (stereo not given) | . | . | . | . | i | .
CS(=O)(=O)c1ccc(C(=O)Nc2ccc(N3CCOCC3)cc2)c(Cl)c1 | -8 | i | i | i | i | -0.0084
CCOC(=O)c1ncccc1NC(=O)CC(=O)Nc1cccnc1C(=O)OCC | -5 | i | i | i | i | .
CN(C(=O)CSc1nnc(-c2cccnc2)o1)C1CCCCC1 | . | . | . | . | i | .
CCCn1c(=N)n(CC(=O)C(C)(C)C)c2ccccc21 | -5 | i | 6* | i | i | -0.19
